Screening data deposited in PubChem by several laboratories.
UCH37 DUB inh = blocks the human deubiquitinase UCH37. Q9Y5K5. purified proteasome/UCH37, Ub-AMC cleavage fluorescence. inhibition, % (test concentration not listed). 330,000 compounds, 0.33% hits. AID 588478;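 active means mean inhibition over replicate wells above about 20%, limit read from the data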
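Reagent: Ub-AMC substrate; assay system: Proteasome-associated human UCH37 deubiquitinase; controls: no-proteasome and no-compound wells; read-out: % inhibition of Ub-AMC cleavage fluorescence; timing: 30 min preincubation with enzyme, 25 min cleavage at room temperature; signal: AMC fluorescence from Ub-AMC cleavage, excitation 355 nm, emission 460 nm; buffer or medium: Tris-HCl pH 7.4 plus ovalbumin, ATP-MgCl2, DTT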
FAS-TE inh = inhibitors of human fatty acid synthase thioesterase domain; recombinant FAS-TE, OMFH fluorogenic substrate, fluorescence endpoint; inhibition, % at 15 µM; 360,000 compounds, 0.67% hits; AID 602261;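 active means compounds whose normalised, plate-corrected inhibition of enzyme fluorescence in the single-dose primary screen is 50% or more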
ALR H2O2 inh = blocks human ALR sulfhydryl oxidase activity; 290,000 compounds, 3.8% hits; purified ALR, DTT oxidation, H2O2 HRP-luminol luminescence; inhibition, % (no concentration beside the values);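 active means mean replicate inhibition above about 79%, with every replicate also reaching it, limit read from the data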
Target sequence (P55789 whole entry, looked up): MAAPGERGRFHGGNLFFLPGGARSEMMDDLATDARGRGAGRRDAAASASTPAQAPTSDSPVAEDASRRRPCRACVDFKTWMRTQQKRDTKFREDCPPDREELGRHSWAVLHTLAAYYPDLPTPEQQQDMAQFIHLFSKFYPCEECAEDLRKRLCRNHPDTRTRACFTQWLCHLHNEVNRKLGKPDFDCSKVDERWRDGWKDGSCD
M18AAP inhibitor = PfM18AAP enzyme inhibition; recombinant PfM18AAP, H-Glu-NHMec fluorogenic cleavage; inhibition, % at 7.35 µM; 290,000 compounds, 1.2% hits; AID 1822;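 active means inhibition above the campaign mean inhibition over all tested compounds plus 3 SD, cut at about 28% in these data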
HDAC3 inh = blocks human histone deacetylase 3; O15379; recombinant HDAC3, fluorogenic peptide/trypsin coupled, fluorescence; inhibition, % at 8.3 µM; 320,000 compounds, 0.15% hits; AID 2718; in the data active means inhibition above about 26%, passing the limit was not always enough
Rtt109 Vps75 = inhibitors of Candida albicans Rtt109/Vps75 histone acetyltransferase | inhibition, % at 34.9 µM | AID 540336 | purified Rtt109/Vps75, ThioGlo CoA-SH fluorescence, 4 h | 330,000 compounds, 0.16% hits | Q5AAJ8;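 active means inhibition of at least 50% in every replicate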
Target sequence (Q5AAJ8 whole entry, looked up): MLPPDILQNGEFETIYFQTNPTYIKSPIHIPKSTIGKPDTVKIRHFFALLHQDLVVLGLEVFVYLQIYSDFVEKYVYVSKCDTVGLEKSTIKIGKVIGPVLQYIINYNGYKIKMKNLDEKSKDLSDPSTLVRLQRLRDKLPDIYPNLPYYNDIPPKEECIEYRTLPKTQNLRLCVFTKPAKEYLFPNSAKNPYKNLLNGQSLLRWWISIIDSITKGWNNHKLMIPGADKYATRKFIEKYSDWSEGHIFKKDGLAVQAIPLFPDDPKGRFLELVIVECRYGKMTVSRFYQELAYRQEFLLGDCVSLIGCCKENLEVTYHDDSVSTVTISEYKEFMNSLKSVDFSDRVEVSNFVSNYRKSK
Numbers stand for hits; . = inactive; / = no result given; ! = repeats disagree. The list is not random: actives were taken first. Their share in the collection is about 4.6%.

SMILES	UCH37 DUB inh	FAS-TE inh	ALR H2O2 inh	M18AAP inhibitor	HDAC3 inh	Rtt109 Vps75
O=C1NC(=S)N(c2ccccc2)C(=O)/C1=C/c1ccco1	/	.	99	.	.	.
Nc1ccc2c(c1)Cc1ccccc1-2	.	.	99	.	.	.
CCOP(=O)(OCC)C(O)c1cccc([N+](=O)[O-])c1 (configuration not stated)	.	.	.	.	.	.
Oc1cc2c(cc1O)[C@H]1c3ccccc3CN[C@@H]1CC2	/	/	99	90	.	/
Cc1cc(O)c2c(C)c(CC(=O)N3C[C@H]4C[C@@H](C3)c3cccc(=O)n3C4)c(=O)oc2c1	.	.	85	.	.	.
Cc1cccc(N2C(=O)NC(=O)/C(=C/c3ccc(N4CCOCC4)cc3)C2=O)c1	.	.	97	.	.	.
O=C(COC(=O)c1ccc(O)cc1)Nc1ccc(Cl)cc1C(=O)c1ccccc1	.	.	96	.	.	.
CC(=O)Nc1ccccc1OP1(=O)COc2ccccc2OC1	.	.	81	.	.	.
COc1cccc(N2C(=O)NC(=O)/C(=C/c3ccc4c(c3)Cc3ccccc3-4)C2=O)c1	.	.	.	.	.	.
O=C1NC(=O)N(c2ccccc2F)C(=O)/C1=C/c1ccc(Sc2nc3ccccc3[nH]2)o1	.	.	98	.	.	.
CCOC(=O)c1cc(C)sc1N=CC1C(=O)NC(=S)NC1=O	.	/	/	/	/	/
O=c1[nH]c(=S)[nH]c(O)c1N=Nc1ccc(SC(F)F)cc1	.	.	98	.	.	.
CC1=CC2C=C(C)C(C)C3C(CC(C)C)NC(=O)C23C(=O)C=CC(O)C(O)CC1 (configuration not stated)	.	/	/	/	/	/
CN(C)c1ccc(/C=C/c2cc[n+](C)c3ccccc23)cc1	.	.	/	.	/	181!
Cc1ccc(/C=C2\C(=O)NC(=S)N(c3ccccc3F)C2=O)s1	.	.	98	.	.	.
CCOC(=O)c1cc(CC)sc1/N=C/C1C(=O)NC(=S)NC1=O	/	.	97	.	.	.
O=C1CC(c2cccnc2)=NN1c1ccc(Cl)cc1Cl	.	.	.	.	.	.
COc1cc(C=Nn2cnnc2)ccc1OC(=O)N(C)C	.	/	/	/	/	/
CCn1nc(-c2cccs2)nc2c(=O)n(C)c(=O)nc1-2	95	.	/	/	/	.
CN1Cc2cccnc2N(C)Cc2cc(Cl)ccc21	.	.	99	.	.	.
Nc1ccc(C(=O)NN=C2CN3CCC2CC3)cc1	.	/	/	/	/	/
O=C(CSC1c2ccccc2-c2ccccc21)NN=Cc1ccccc1C(=O)O	.	/	/	/	/	/
O=C(NC1CCCCC1)Oc1cc2oc(=O)sc2cc1Cl	.	.	92	31	.	89
CC(C)c1ccc(N=Nc2c(O)[nH]c(=O)[nH]c2=O)cc1	.	.	.	.	.	.
COc1cc(C)cc2oc(=O)c(CC(=O)N3C[C@H]4C[C@@H](C3)c3cccc(=O)n3C4)c(C)c12	.	.	.	.	.	.
SMILES	UCH37 DUB inh	FAS-TE inh	ALR H2O2 inh	M18AAP inhibitor	HDAC3 inh	Rtt109 Vps75
CC(=O)C1C2c3ccccc3OC1(C)N=c1sc(=Cc3cnn(C)c3)c(=O)n12 (configuration not stated)	.	/	/	/	/	/
CC(=O)c1ccc2c(c1)C1C(Cl)C(Sc3ccccc3[N+](=O)[O-])CC1C(C(=O)O)N2 (configuration not stated)	.	.	95	.	.	.
O=C(O)CCn1cc(C=C2C(=O)NC(=S)NC2=O)c(-c2ccccc2)n1	.	.	87	.	.	.
CCCNC(=O)N1[C@H]2CC[C@@H]1C(C(=O)OC)=C(c1ccc(F)cc1F)C2	.	.	.	/	.	.
COc1ccc(N(CC(=O)NCc2ccc3c(c2)OCO3)S(C)(=O)=O)cc1OC	.	.	/	.	.	.
C[C@H]1CCCC=CC2C[C@H](O)CC2[C@H](O)C=CC(=O)O1 (some centres not stated)	.	/	/	/	/	/
CCOP(=O)(OCC)c1ccc(OP(=O)(c2cccc([N+](=O)[O-])c2)c2cccc([N+](=O)[O-])c2)cc1	.	.	.	.	57	.
CC(=O)Nc1ccc(C(=O)OCC(=O)Nc2ccc(Cl)cc2C(=O)c2ccccc2)cc1	.	.	.	.	.	.
CNC(=O)ON=C(N)Cc1csc2ccc(Cl)cc12	.	/	/	/	/	/
Cc1cccc(N2C(=O)CN(Cc3ccccc3)C2=S)c1	.	.	.	.	.	.
COC(=O)C1=C(c2ccc(F)cc2F)C[C@@H]2CC[C@H]1N2C(=O)NCCNC(C)=O	25	.	.	/	.	.
CN(C)c1ccc(NC(=O)CN2C(=O)CN=C(c3ccccc3)c3ccccc32)cc1	.	.	99	.	.	.
CN(C)c1ccc(/C=C2/C(=O)NC(=O)N(Cc3ccco3)C2=O)cc1	.	.	.	.	.	.
CN(C)c1ccc(NC(=O)CN2C(=O)CN=C(c3ccccc3)c3cc(Cl)ccc32)cc1	.	.	89	.	.	.
O=C(NN=C1CN2CCC1CC2)c1cccc(O)c1	.	/	/	/	/	/
COc1cccc(CC(=O)Nc2cc(S(=O)(=O)N3CCOCC3)ccc2N2CCN(C)CC2)c1	.	.	/	/	.	.
C[CH2][Hg][S]c1ccccc1C(=O)O	.	.	.	/	56	.
Cc1ccc(NP(=O)(Oc2ccccc2F)Oc2ccccc2F)cc1C	.	.	.	.	30	.
Cc1cc(/C=C2/C(=O)NC(=O)N(Cc3ccco3)C2=O)c(C)n1-c1ccccc1	.	.	92	.	.	.
CCOC(=O)c1cc(CC)sc1/N=C/c1c(O)[nH]c(=S)[nH]c1=O	.	.	98	.	.	/
O=C(O)c1cccc2c1NC(C(=O)O)C1CC(Sc3ccccc3[N+](=O)[O-])C(Cl)C21 (configuration not stated)	.	.	.	.	.	60
O=C1NC(=O)N(c2ccccc2)C(=O)/C1=C/c1ccc(Sc2ccccc2)o1	.	.	97	.	.	.
CN(C)c1ccc(/C=C/C=C/c2sc3ccccc3[n+]2C)cc1	/	.	.	.	.	.
O=C1NC(=O)N(c2cccc(Cl)c2)C(=O)/C1=C\c1ccc(Sc2nc3ccccc3[nH]2)o1	.	.	.	.	/	.
CC(=O)Nc1ccccc1C(=O)OCC(=O)c1ccccc1Cl	.	.	.	.	.	.
SMILES	UCH37 DUB inh	FAS-TE inh	ALR H2O2 inh	M18AAP inhibitor	HDAC3 inh	Rtt109 Vps75
COC(=O)C1=C(c2cc3ccccc3o2)C[C@@H]2CC[C@H]1N2C(=O)NCCO	27	.	/	/	.	.
Cc1cc(Br)ccc1N1C(=O)CC(=O)NC1=O	.	.	85	.	.	.
Cc1ccc(NC(=O)CN2C(=O)CN=C(c3ccccc3)c3cc(Cl)ccc32)cc1	.	.	/	.	/	.
CN(CN=C(N)N[N+](=O)[O-])S(=O)(=O)c1ccccc1	.	/	/	/	/	/
Nc1ccc(N=Nc2ccccc2)cc1	.	.	98	.	.	.
C=C1[C@@H](C)[C@H]2[C@H](Cc3ccccc3)NC(=O)[C@]23OC(=O)C=C[C@H](O)CCC[C@@H](C)CC=C[C@H]3[C@@H]1O	.	/	/	/	/	/
